In ChEMBL document CHEMBL1155530, “Identification of aryl 2-aminoimidazoles as biofilm inhibitors in Gram-negative bacteria” (Bioorg Med Chem Lett, 2010):
The source made the active and inactive calls. The rule behind the calls is not given here.

Legend:
Pseudomonas aeruginosa [1] = test: Dispersion of Pseudomonas aeruginosa PA14 established biofilm at 100 uM after 24 hrs by crystal violet reporter assay; assay type: functional, organism-based
Acinetobacter baumannii [2] = test: Dispersion of Acinetobacter baumannii established biofilm at 100 uM after 24 hrs by crystal violet reporter assay; assay type: functional
Acinetobacter baumannii [3] = test: Inhibition of Acinetobacter baumannii biofilm formation after 24 hrs by crystal violet reporter assay; assay type: functional, organism-based
In short: (§1)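 Biofilm formation measured by crystal violet reporter assay. Each compound was first screened at 100 µM. Compounds giving >95% inhibition then went to dose-response studies to derive IC50. Values are means of three or more experiments.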

Escherichia coli [4] = test: Inhibition of Escherichia coli biofilm formation after 24 hrs by crystal violet reporter assay; assay type: functional, organism-based; in short: as §1
Escherichia coli [5] = test: Dispersion of Escherichia coli established biofilm at 50 uM after 24 hrs by crystal violet reporter assay; assay type: functional
Pseudomonas aeruginosa [6] = test: Inhibition of Pseudomonas aeruginosa PA14 biofilm formation after 24 hrs by crystal violet reporter assay; assay type: functional, organism-based; conditions: PA14, 24 h; in short: as §1
Escherichia coli [7] = test: Toxicity in Escherichia coli assessed as inhibition of planktonic growth at IC50 concentration measured up to 24 hrs; assay type: organism-based; conditions: in vivo
Pseudomonas aeruginosa [8] = test: Inhibition of Pseudomonas aeruginosa PA14 biofilm formation at 100 uM after 24 hrs by crystal violet reporter assay; assay type: functional; conditions: PA14, 24 h; in short: as §1
Acinetobacter baumannii [9] = test: Inhibition of Acinetobacter baumannii biofilm formation at 100 uM after 24 hrs by crystal violet reporter assay; assay type: functional; in short: as §1
Escherichia coli [10] = test: Inhibition of Escherichia coli biofilm formation at 100 uM after 24 hrs by crystal violet reporter assay; assay type: functional; in short: as §1

| Structure (SMILES) | IC50 (Escherichia coli [4]) [µM] | Activity (Pseudomonas aeruginosa [1]) | further results |
| --- | --- | --- | --- |
| CCCCCCCCCC(=O)Nc1ccccc1-c1cnc(N)[nH]1.Cl | – | inactive | Activity (Acinetobacter baumannii [2]): 40%; IC50 (Acinetobacter baumannii [3]): 43 µM |
| Cl.Nc1ncc(-c2ccc(NC(=O)c3cc(F)cc(F)c3)cc2)[nH]1 | 5.2 | inactive | Activity (Escherichia coli [5]): 51%; IC50 (Pseudomonas aeruginosa [6]): 27.6 µM; Activity (Escherichia coli [7]): Non-toxic |
| CCCCCc1ccc(C(=O)Nc2ccc(-c3cnc(N)[nH]3)cc2)cc1 | 39.4 | inactive | – |
| Nc1ncc(-c2ccc(-n3cc(-c4cc(F)cc(F)c4)nn3)cc2)[nH]1 | – | – | inhibition at 100 µM (Pseudomonas aeruginosa [8]): < 5%; inhibition at 100 µM (Acinetobacter baumannii [9]): 21%; inhibition at 100 µM (Escherichia coli [10]): 35% |
| Cl.Nc1ncc(-c2ccc(NC(=O)/C=C/c3ccccc3)cc2)[nH]1 | 16.3 | inactive | Activity (Escherichia coli [5]): 67% |
| CCCCCCC(=O)Nc1ccc(-c2cnc(N)[nH]2)cc1 | – | inactive | IC50 (Pseudomonas aeruginosa [6]): 16.8 µM |
| CCCCCCC(=O)Nc1cccc(-c2cnc(N)[nH]2)c1 | – | inactive | IC50 (Pseudomonas aeruginosa [6]): 39.4 µM |
| Nc1ncc(-c2cccc(NC(=O)c3cc(F)cc(F)c3)c2)[nH]1 | – | inactive | inhibition at 100 µM (Pseudomonas aeruginosa [8]): < 5%; inhibition at 100 µM (Escherichia coli [10]): 64% |
| Nc1ncc(-c2ccccc2NC(=O)c2cc(F)cc(F)c2)[nH]1 | – | inactive | inhibition at 100 µM (Pseudomonas aeruginosa [8]): < 5%; inhibition at 100 µM (Escherichia coli [10]): < 5% |

More lines, main results first:

| IC50 (Escherichia coli [4]) [µM] | Structure (SMILES) | Activity (Pseudomonas aeruginosa [1]) | further results |
| --- | --- | --- | --- |
| 16.5 | CCCCCc1ccc(C(=O)Nc2cccc(-c3cnc(N)[nH]3)c2)cc1 | inactive | – |
| 43.4 | Nc1ncc(-c2cccc(NC(=O)C34CC5CC(CC(C5)C3)C4)c2)[nH]1 | inactive | – |
| 47 | Nc1ncc(-c2cccc(NC(=O)CCC3CCCC3)c2)[nH]1 | inactive | – |
